Reference: ChEMBL document CHEMBL1687796, “Synthesis and spectrum of the neoglycoside ACHN-490” (2010)

Key:
Escherichia coli [1] = experiment: Antibacterial activity against aminoglycoside-resistant Escherichia coli expressing ANT(2'')-1 by broth microdilution method; format: functional
Procedure, shortened: (§1)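 Clinical aminoglycoside-resistant isolates were each carrying a single aminoglycoside-modifying enzyme. […] MICs were determined by CLSI broth microdilution.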

Serratia marcescens [2] = experiment: Antibacterial activity against aminoglycoside-resistant Serratia marcescens expressing ANT(2'')-I by broth microdilution method
Enterobacter cloacae [3] = experiment: Antibacterial activity against aminoglycoside-resistant Enterobacter cloacae expressing ANT(2'')-I by broth microdilution method
Escherichia coli [4] = experiment: Antibacterial activity against aminoglycoside-resistant Escherichia coli expressing AAC(3)-2 by broth microdilution method; format: functional; procedure, shortened: as §1
Acinetobacter baumannii [5] = experiment: Antibacterial activity against Acinetobacter baumannii ATCC 19606 by broth microdilution method; format: functional; details: ATCC 19606 = CIP 70.34 = JCM 6841
Procedure, shortened: (§2)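 MICs were measured by broth microdilution following CLSI guidance. The strains formed a 25-strain screening panel with diverse aminoglycoside resistance mechanisms. The panel included Gram-negative and S. aureus strains carrying key aminoglycoside-modifying enzymes, strains with altered permeability or efflux, and an armA ribosomal methyltransferase strain.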

Acinetobacter baumannii [6] = experiment: Antibacterial activity against aminoglycoside-resistant Acinetobacter baumannii expressing APH(3')-6 by broth microdilution method; format: functional; procedure, shortened: as §1
Klebsiella pneumoniae [7] = experiment: Antibacterial activity against aminoglycoside-resistant Klebsiella pneumoniae expressing AAC(3)-1 by broth microdilution method; format: functional; procedure, shortened: as §1
Pseudomonas aeruginosa [8] = experiment: Antibacterial activity against Pseudomonas aeruginosa expressing AAC(6')-2 by broth microdilution method; format: functional
Providencia stuartii = experiment: Antibacterial activity against aminoglycoside-resistant Providencia stuartii expressing AAC(2')-1 by broth microdilution method
[9] = system: Staphylococcus epidermidis; experiment: Antibacterial activity against aminoglycoside-resistant Staphylococcus epidermidis expressing ANT(4',4'')-2 by broth microdilution method; format: functional; procedure, shortened: as §1
Staphylococcus aureus [10] = experiment: microbe, parasite or virus in culture
Citrobacter freundii [11] = experiment: Antibacterial activity against aminoglycoside-resistant Citrobacter freundii expressing AAC(6')-1 by broth microdilution method; format: functional; procedure, shortened: as §1
Pseudomonas aeruginosa [12] = experiment: Antibacterial activity against Pseudomonas aeruginosa expressing ANT(4')-2 by broth microdilution method; format: functional; procedure, shortened: as §2
Klebsiella pneumoniae [13] = experiment: Antibacterial activity against aminoglycoside-resistant Klebsiella pneumoniae expressing AAC(6')-1 by broth microdilution method; format: functional; procedure, shortened: as §1
Escherichia coli [14] = experiment: Antibacterial activity against aminoglycoside-resistant Escherichia coli expressing ANT(2'')-I by broth microdilution method
Pluralibacter gergoviae = experiment: Antibacterial activity against aminoglycoside-resistant Enterobacter gergoviae expressing ANT(2'')-I by broth microdilution method
Staphylococcus aureus [15] = experiment: Antibacterial activity against aminoglycoside-resistant Staphylococcus aureus expressing ANT(4',4'')-2 by broth microdilution method; format: functional; procedure, shortened: as §1
Enterobacter cloacae [16] = experiment: Antibacterial activity against aminoglycoside-resistant Enterobacter cloacae expressing AAC(3)-2 by broth microdilution method; format: functional; procedure, shortened: as §1
Pseudomonas aeruginosa [17] = experiment: Antibacterial activity against Pseudomonas aeruginosa expressing mexXY operon by broth microdilution method; format: functional; procedure, shortened: as §2
Pseudomonas aeruginosa [18] = experiment: Antibacterial activity against Pseudomonas aeruginosa expressing AAC(3)-1 by broth microdilution method; format: functional
Klebsiella pneumoniae [19] = experiment: Antibacterial activity against Klebsiella pneumoniae ATCC 10031 by broth microdilution method; format: functional; procedure, shortened: as §2
Klebsiella pneumoniae [20] = experiment: Antibacterial activity against aminoglycoside-resistant Klebsiella pneumoniae expressing AAC(3)-2 by broth microdilution method; format: functional; procedure, shortened: as §1
Serratia liquefaciens = experiment: Antibacterial activity against aminoglycoside-resistant Serratia liquefaciens expressing AAC(3)-2 by broth microdilution method; format: functional; procedure, shortened: as §1
Enterobacter cloacae [21] = experiment: Antibacterial activity against aminoglycoside-resistant Enterobacter cloacae expressing AAC(6')-1 by broth microdilution method; format: functional; procedure, shortened: as §1
Staphylococcus aureus [22] = experiment: Antibacterial activity against aminoglycoside-resistant Staphylococcus aureus expressing APH(2'') + AAC(6')-1 by broth microdilution method; format: functional; procedure, shortened: as §1
Pseudomonas aeruginosa [23] = experiment: Antibacterial activity against Pseudomonas aeruginosa ATCC 27853 by broth microdilution method; format: functional
[24] = system: Staphylococcus epidermidis; experiment: Antibacterial activity against aminoglycoside-resistant Staphylococcus epidermidis expressing APH(2'') + AAC(6')-1 by broth microdilution method; format: functional; procedure, shortened: as §1
Serratia sp. = experiment: Antibacterial activity against Serratia spp. by broth microdilution method; format: functional; details: Serratia sp. (in: enterobacteria)
Procedure, shortened: (§3)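 MICs were determined by CLSI broth microdilution against clinical isolate panels that included aminoglycoside-resistant isolates. […] MIC90 was derived per group and not calculated when n was <10. Imipenem, ceftobiprole, ciprofloxacin and tigecycline MICs were also determined for the resistant isolates.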

Escherichia coli [25] = experiment: Antibacterial activity against Escherichia coli by broth microdilution method; format: functional; procedure, shortened: as §3
Pseudomonas aeruginosa [26] = experiment: Antibacterial activity against aminoglycoside-resistant Pseudomonas aeruginosa expressing ANT(2'')-1 by broth microdilution method; format: functional; procedure, shortened: as §1
Acinetobacter baumannii [27] = experiment: Antibacterial activity against aminoglycoside-resistant Acinetobacter baumannii expressing ANT(2'')-1 by broth microdilution method; format: functional; procedure, shortened: as §1
Escherichia coli [28] = experiment: Antibacterial activity against aminoglycoside-resistant Escherichia coli expressing AAC(3)-4 by broth microdilution method; format: functional; procedure, shortened: as §1
Citrobacter freundii [29] = experiment: Antibacterial activity against aminoglycoside-resistant Citrobacter freundii expressing AAC(3)-2 by broth microdilution method; format: functional; procedure, shortened: as §1
Enterobacter sp. = experiment: Antibacterial activity against Enterobacter spp. by broth microdilution method; format: functional; procedure, shortened: as §3
Escherichia coli [30] = experiment: Antibacterial activity against aminoglycoside-resistant Escherichia coli expressing armA methylase by broth microdilution method; format: functional; procedure, shortened: as §2
Escherichia coli [31] = experiment: Antibacterial activity against aminoglycoside-resistant Escherichia coli expressing ANT(6')-1 by broth microdilution method; format: functional; procedure, shortened: as §1
Staphylococcus sp. = experiment: Antibacterial activity against Staphylococcus spp. by broth microdilution method; format: functional; procedure, shortened: as §3
Acinetobacter = experiment: Antibacterial activity against aminoglycoside-resistant Acinetobacter spp. expressing APH(3')-6 by broth microdilution method; format: functional; procedure, shortened: as §1
Staphylococcus aureus [32] = experiment: microbe, parasite or virus in culture; details: ATCC 29213
Escherichia coli [33] = experiment: Antibacterial activity against Escherichia coli ATCC 25922 by broth microdilution method; format: functional; procedure, shortened: as §2
Serratia marcescens [34] = experiment: Antibacterial activity against aminoglycoside-resistant Serratia marcescens expressing ANT(2''), AAC(6') by broth microdilution method; format: functional; procedure, shortened: as §2
[35] = system: Staphylococcus epidermidis; experiment: Antibacterial activity against aminoglycoside-resistant Staphylococcus epidermidis expressing APH(3')-3 by broth microdilution method; format: functional
[36] = system: Acinetobacter calcoaceticus; experiment: Antibacterial activity against aminoglycoside-resistant Acinetobacter calcoaceticus expressing AAC(6')-1 by broth microdilution method; format: functional; procedure, shortened: as §1
Klebsiella pneumoniae [37] = experiment: Antibacterial activity against aminoglycoside-resistant Klebsiella pneumoniae expressing AAC(3)-4 by broth microdilution method; format: functional; procedure, shortened: as §1
Pseudomonas aeruginosa [38] = experiment: Antibacterial activity against efflux pump deficient Pseudomonas aeruginosa by broth microdilution method; format: functional
Klebsiella oxytoca = experiment: Antibacterial activity against aminoglycoside-resistant Klebsiella oxytoca expressing AAC(6')-1 by broth microdilution method; format: functional; procedure, shortened: as §1

NCC[C@H](O)C(=O)N[C@@H]1C[C@H](N)[C@@H](O[C@H]2O[C@H](CN)[C@@H](O)[C@H](O)[C@H]2O)[C@H](O)[C@H]1O[C@H]1O[C@H](CO)[C@@H](O)[C@H](N)[C@H]1O [AMIKACIN]
> 64 µg/mL: MIC (Acinetobacter baumannii [6]) | MIC (Escherichia coli [30]) | MIC90 (Staphylococcus sp.) | MIC (Acinetobacter)
2 µg/mL: MIC (Serratia marcescens [2]) | MIC (Enterobacter cloacae [3]) | MIC (Staphylococcus aureus [10]) | MIC (Escherichia coli [14]) | MIC (Pluralibacter gergoviae) | MIC (Pseudomonas aeruginosa [23]) | MIC (Escherichia coli [28]) | MIC (Escherichia coli [33]) | MIC (Klebsiella pneumoniae [37])
8 µg/mL: MIC (Providencia stuartii) | MIC50 (Serratia sp.) | MIC (Pseudomonas aeruginosa [26]) | MIC50 (Enterobacter sp.) | MIC (Serratia marcescens [34])
4 µg/mL: MIC (Escherichia coli [1]) | MIC (Escherichia coli [4]) | MIC (Klebsiella pneumoniae [7]) | MIC (Pseudomonas aeruginosa [8]) | MIC (Enterobacter cloacae [16]) | MIC (Pseudomonas aeruginosa [17]) | MIC (Pseudomonas aeruginosa [18]) | MIC (Klebsiella pneumoniae [20]) | MIC (Serratia liquefaciens) | MIC (Citrobacter freundii [29]) | MIC (Staphylococcus aureus [32]) | MIC [35]
32 µg/mL: MIC (Pseudomonas aeruginosa [12]) | MIC90 (Escherichia coli [25]) | MIC (Escherichia coli [31]) | MIC [36]
16 µg/mL: MIC (Acinetobacter baumannii [5]) | MIC50 (Escherichia coli [25]) | MIC (Acinetobacter baumannii [27]) | MIC50 (Staphylococcus sp.)
30 µg/mL: MIC (Citrobacter freundii [11]) | MIC (Klebsiella pneumoniae [13]) | MIC (Enterobacter cloacae [21]) | MIC (Klebsiella oxytoca)
18 µg/mL: MIC (Staphylococcus aureus [22]) | MIC [24]
64 µg/mL: MIC90 (Enterobacter sp.)
13 µg/mL: MIC [9] | MIC (Staphylococcus aureus [15])
0.5 µg/mL: MIC (Klebsiella pneumoniae [19]) | MIC (Pseudomonas aeruginosa [38])

CN[C@@H]1[C@@H](O)[C@@H](O[C@@H]2[C@@H](O)[C@H](O[C@H]3OC(CNCCO)=CC[C@H]3N)[C@@H](N)C[C@H]2NC(=O)[C@@H](O)CCN)OC[C@]1(C)O [PLAZOMICIN]
8 µg/mL: MIC (Acinetobacter baumannii [5]) | MIC (Pseudomonas aeruginosa [17]) | MIC (Pseudomonas aeruginosa [18])
4 µg/mL: MIC (Pseudomonas aeruginosa [12])
0.125 µg/mL: MIC (Pseudomonas aeruginosa [38])
1 µg/mL: MIC (Escherichia coli [1]) | MIC (Serratia marcescens [2]) | MIC (Enterobacter cloacae [3]) | MIC (Escherichia coli [4]) | MIC (Klebsiella pneumoniae [7]) | MIC [9] | MIC (Citrobacter freundii [11]) | MIC (Klebsiella pneumoniae [13]) | MIC (Escherichia coli [14]) | MIC (Pluralibacter gergoviae) | MIC (Staphylococcus aureus [15]) | MIC (Enterobacter cloacae [16]) | MIC (Klebsiella pneumoniae [20]) | MIC (Serratia liquefaciens) | MIC (Enterobacter cloacae [21]) | MIC (Staphylococcus aureus [22]) | MIC [24] | MIC50 (Serratia sp.) | MIC50 (Escherichia coli [25]) | MIC (Escherichia coli [28]) | MIC (Citrobacter freundii [29]) | MIC90 (Enterobacter sp.) | MIC50 (Staphylococcus sp.) | MIC (Acinetobacter) | MIC (Staphylococcus aureus [32]) | MIC (Escherichia coli [33]) | MIC [35] | MIC (Klebsiella pneumoniae [37]) | MIC (Klebsiella oxytoca)
3 µg/mL: MIC (Acinetobacter baumannii [6]) | MIC (Pseudomonas aeruginosa [26])
0.25 µg/mL: MIC (Klebsiella pneumoniae [19]) | MIC (Escherichia coli [31])
0.5 µg/mL: MIC (Staphylococcus aureus [10]) | MIC50 (Enterobacter sp.)
> 64 µg/mL: MIC (Providencia stuartii) | MIC (Escherichia coli [30])
2 µg/mL: MIC (Pseudomonas aeruginosa [8]) | MIC (Pseudomonas aeruginosa [23]) | MIC90 (Escherichia coli [25]) | MIC (Acinetobacter baumannii [27]) | MIC90 (Staphylococcus sp.) | MIC (Serratia marcescens [34]) | MIC [36]
